We go through 26 compounds from ChEMBL document CHEMBL1123142, “1,2,4-Triazolo[4,3-a]quinoxaline-1,4-diones as antiallergic agents” (J Med Chem, 1985).

SMILES strings stand for the structures. Where “and” joins values, the source holds several entries; their conditions need not be identical. Identical values can stand only once.

For assay [1], the species on record is Rattus norvegicus. In words: Concentration required to inhibit Antigen-induced release of Histamine from rat mast cells at 100 uM. The assay is classed as functional. The settings on record: Mast cell.
The subject of assay [2] is Rattus norvegicus. Description: Percent inhibitory activity in rat passive cutaneous anaphylaxis test at a dose of 25 mg/kg administered perorally. The assay is classed as functional. As to conditions: for inhibition in vivo at 25 mg/kg: Rattus norvegicus, po; for Inhibition: route oral, 25 mg/kg. A digest of the protocol: (§1)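 Rats immunized i.m. with ovalbumin plus aluminum hydroxide, plus B. pertussis i.p., gave IgE antiovalbumin serum. Naive male Sprague-Dawley rats were sensitized intradermally at dorsal sites (1:20), with 48 h latency. Compound was given orally in 1% methylcellulose, 10 min before i.v. challenge with 4 mg ovalbumin in 1% Evans blue. Blued wheal areas were read at 30 min. Groups of 4–8; mean ± SE, Student's t test.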

The species entered for assay [3] is Rattus norvegicus. In words: Concentration required to inhibit Antigen-induced release of Histamine from rat mast cells. The assay is classed as functional, cell-based. As to conditions: read-out: I50.
Assay [4] has as its system Rattus norvegicus. Description: Effective dose against IgE-mediated cutaneous anaphylaxis in the rat after peroral administration. Type of assay: functional. As to conditions: po. The method in brief: as §1
Assay [5] has as its system Rattus norvegicus. In words: Percent inhibitory activity in rat passive cutaneous anaphylaxis test at a dose of 25 mg/kg, ip. The assay is classed as functional. The settings on record: route intraperitoneal.
Assay [6] relates to Rattus norvegicus. In words: Percent inhibitory activity in rat passive cutaneous anaphylaxis test at a dose of 10 mg/kg administered perorally. The settings on record: route oral. The assay is classed as functional. The method in brief:
as §1

Assay [7] concerns Rattus norvegicus. Description: Effective dose against IgE-mediated cutaneous anaphylaxis in the rat after ip administration. Type of assay: functional.

In the assay filed under Rattus norvegicus [1], `COC(=O)n1nc2c(=O)n(C)c3ccccc3n2c1=O` yielded an inhibition at 100 µM of 30%.

In the assay with Rattus norvegicus [2], `COc1ccc2c(c1)n(C)c(=O)c1nnc(O)n12` had an inhibition in vivo at 25 mg/kg of 10%. In addition, in the assay filed under Rattus norvegicus [3], the IC50 came to 3 µM.

On to `CCCn1c(=O)c2nnc(O)n2c2ccc(Cl)cc21`, for which the inhibition in vivo at 25 mg/kg in the assay with Rattus norvegicus [2] turned out to be 53%. For the same compound, in the assay with Rattus norvegicus [4], the ED50 is 3 mg/kg. The IC50 in the assay filed under Rattus norvegicus [3] was found to be 0.4 µM.

`Cc1ccc2c(c1)n(C)c(=O)c1nnc(O)n12`: at 25 mg/kg the inhibition in vivo with Rattus norvegicus [2] was 18%. In addition, the IC50 in the assay listed under Rattus norvegicus [3] was found to be 6 µM.

As to `Cn1c(=O)c2nnc(O)n2c2ccc(Cl)cc21`, in the assay on Rattus norvegicus [2], 25 mg/kg produced 22% inhibition in vivo. In the assay on Rattus norvegicus [4], this compound returned an ED50 greater than 125 mg/kg. Further, the IC50 in the assay listed under Rattus norvegicus [3] was 10 µM.

On to `CC(=O)n1nc2c(=O)n(C)c3cc(C)c(C)cc3n2c1=O`, for which 25 mg/kg produced 26% inhibition in vivo with Rattus norvegicus [2]. Further, in the assay filed under Rattus norvegicus [3], the IC50 stood at 43 µM.

For the compound `Cn1c(=O)c2nnc(O)n2c2cc(Cl)ccc21`, in the assay on Rattus norvegicus [2], the inhibition in vivo at 25 mg/kg worked out at 42%. In the assay listed under Rattus norvegicus [3], the IC50 is 0.4 µM.

As to `Oc1nc2ccccc2n2c(O)nnc12`, the inhibition at 100 µM in the assay listed under Rattus norvegicus [1] was determined as 20%. In addition, the inhibition in vivo at 25 mg/kg in the assay with Rattus norvegicus [2] came to 40%.

In the case of `CCCn1c(=O)c2nn(CC(=O)OCC)c(=O)n2c2ccc(Cl)cc21`, the inhibition at 100 µM in the assay filed under Rattus norvegicus [1] turned out to be 20%. Besides, the inhibition in vivo at 25 mg/kg in the assay with Rattus norvegicus [5] stood at 14%.

As for `Cn1c(=O)c2nnc(O)n2c2ccccc21`, the inhibition in vivo at 10 mg/kg in the assay with Rattus norvegicus [6] was 56%. Besides, testing at 25 mg/kg with Rattus norvegicus [2] gave an inhibition in vivo of 38%. This compound also had an ED50 with Rattus norvegicus [4] of 6 mg/kg. The IC50 in the assay listed under Rattus norvegicus [3] came to 40 µM.

Compound `CCCn1c(=O)c2nn(C(=O)/C=C/c3ccccc3)c(=O)n2c2ccc(Cl)cc21` displayed an inhibition in vivo at 25 mg/kg in the assay on Rattus norvegicus [2] of 38%. The same compound displayed an ED50 with Rattus norvegicus [4] greater than 100 mg/kg. In addition, the IC50 in the assay listed under Rattus norvegicus [3] worked out at 1 µM.

Compound `COc1cc2c(c(Cl)c1OC)n(C)c(=O)c1nnc(O)n12` yielded an inhibition in vivo at 25 mg/kg in the assay on Rattus norvegicus [2] of 27%. Also, the IC50 in the assay filed under Rattus norvegicus [3] was 35 µM.

In the case of `Cn1c(=O)c2nnc(O)n2c2ccc(O)cc21`, the inhibition at 100 µM in the assay filed under Rattus norvegicus [1] came out at 29%. In addition, the inhibition in vivo at 25 mg/kg with Rattus norvegicus [2] is 20%.

For the compound `C=CCn1nc2c(=O)n(CCC)c3cc(Cl)ccc3n2c1=O`, 100 µM produced 20% inhibition in the assay listed under Rattus norvegicus [1].

As for `CC(=O)n1nc2c(=O)n(C)c3ccccc3n2c1=O`, the Inhibition with Rattus norvegicus [2] is 27% and 63%. Further, in the assay listed under Rattus norvegicus [3], the IC50 stood at 25 µM.

Turning to `CCCn1c(=O)c2nn(C(C)=O)c(=O)n2c2ccc(Cl)cc21`, the IC50 in the assay listed under Rattus norvegicus [3] came out at 0.1 µM. This compound returned an inhibition in vivo at 25 mg/kg with Rattus norvegicus [5] of 42%.

As to `CC(=O)c1ccc2c(c1)n(C)c(=O)c1nnc(O)n12`, the inhibition in vivo at 25 mg/kg in the assay with Rattus norvegicus [2] worked out at 49%. In addition, the IC50 in the assay filed under Rattus norvegicus [3] is 1 µM.

As for `Cc1cc2c(cc1C)n1c(O)nnc1c(=O)n2C`, in the assay filed under Rattus norvegicus [3], the IC50 amounted to 12 µM.

As for `CCCn1c(=O)c2nn(C)c(=O)n2c2ccc(Cl)cc21`, the ED50 in the assay on Rattus norvegicus [4] is greater than 100 mg/kg. Besides, the IC50 in the assay listed under Rattus norvegicus [3] stood at 1 µM.

As to `Cn1c(=O)c2nn(S(C)(=O)=O)c(=O)n2c2ccccc21`, the inhibition at 100 µM in the assay listed under Rattus norvegicus [1] came to 2%. For the same compound, testing at 25 mg/kg in the assay with Rattus norvegicus [2] gave an inhibition in vivo of 25%.

On to `CC(=O)n1nc2c(=O)n(C(C)=O)c3ccccc3n2c1=O`, for which the inhibition in vivo at 25 mg/kg in the assay on Rattus norvegicus [2] turned out to be 36%. Further, the IC50 in the assay filed under Rattus norvegicus [3] worked out at 10 µM.

In the assay on Rattus norvegicus [2], `Cc1cccc2c1n(C)c(=O)c1nnc(O)n12` yielded an inhibition in vivo at 25 mg/kg of 35% and an Inhibition of 53%. Moreover, the IC50 in the assay listed under Rattus norvegicus [3] is 17 µM.

`CCCn1c(=O)c2nnc(O)n2c2ccccc21`: testing at 10 mg/kg with Rattus norvegicus [6] gave an inhibition in vivo of 84%. This compound also yielded an inhibition in vivo at 25 mg/kg in the assay on Rattus norvegicus [2] of 58%. For the same compound, in the assay on Rattus norvegicus [4], the ED50 came out at 3 mg/kg. In addition, in the assay listed under Rattus norvegicus [3], the IC50 came out at 8 µM.

In the assay with Rattus norvegicus [2], `Cn1c(=O)c2nnc(O)n2c2ccc(C(F)(F)F)cc21` came in with an inhibition in vivo at 25 mg/kg of 52% and an Inhibition of 69%. The ED50 in the assay with Rattus norvegicus [4] is 12 mg/kg. The IC50 in the assay listed under Rattus norvegicus [3] came out at 1 µM.

On to `Cn1nc2c(=O)n(C)c3ccccc3n2c1=O`, for which, in the assay listed under Rattus norvegicus [1], testing at 100 µM gave an inhibition of 30%. This compound also yielded an inhibition in vivo at 25 mg/kg in the assay on Rattus norvegicus [2] of 0%.

As for `O=C([O-])c1cc(=O)c2c(OCC(O)COc3cccc4oc(C(=O)[O-])cc(=O)c34)cccc2o1.[Na+].[Na+]` [CROMOLYN SODIUM], in the assay with Rattus norvegicus [7], the ED50 amounted to 6 mg/kg.

As usually defined, the inhibition is the percentage by which the read-out fell short of the control. In general, inhibition in vivo refers to how much of the control response was suppressed. One may read the ED50 as the dose that gives a 50% effect, or the effect in half of the subjects. A word on the Inhibition: it is how much of the control response was suppressed. Lower therefore signals a response near the control.
